UPR CHOP act: apoptotic UPR (CHOP) activation; CHO-CHOP luciferase reporter, luminescence; percent of tunicamycin response over DMSO baseline; actives 0.34% (n = 330,000); activation, % at 10 µM; AID 449763;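 active = at 10 µM dose, activation of 40% or more, normalized to positive control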
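Material: CHO-CHOP cells, stable luciferase reporter of PERK-eIF2a-CHOP signalling; quantity: 500 reporter cells seeded per well; buffer or medium: F12 medium containing 10% fetal bovine serum; compound: one dose, 10 µM in 0.5% DMSO; incubation: 6 h compound treatment, 37 °C; measured by: Steady-Glo luciferase luminescence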
pCIP destab: p/CIP protein destabilization; actives 0.01% (n = 290,000); AID 1984; decrease of EGFP signal, % at 10 µM; F442A p/CIP-EGFP cells, EGFP fluorescence, 16 h; Q05BA5;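 active = EGFP signal decrease of at least 30% at 10 µM or well 3 SD below plate mean, unless failing retest; inactive = the rest, including hits failing retest or dose response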
CHOP inh: blocks CHOP induction under ER stress. AID 2732. inhibition, % at 10 µM. actives 3.8% (n = 220,000). CHO-K1 CHOP-promoter luciferase, tunicamycin-induced, 15-18 h;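 active = compounds that reduced the stress-induced luciferase reporter signal by more than about 70% of percent inhibition, limit read from the data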
B2AR ag: activates human beta-2 adrenergic receptor causing internalization | P07550 | Am2.2-beta2AR cells, FAP receptor internalization, flow cytometry | response, % (test concentration not listed) | actives 0.43% (n = 340,000) | AID 504454;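 active = response above a set limit, near 3 SD of response in nonfluorescent compounds, cut at about 42% in these data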
Target sequence (P07550 whole entry, looked up): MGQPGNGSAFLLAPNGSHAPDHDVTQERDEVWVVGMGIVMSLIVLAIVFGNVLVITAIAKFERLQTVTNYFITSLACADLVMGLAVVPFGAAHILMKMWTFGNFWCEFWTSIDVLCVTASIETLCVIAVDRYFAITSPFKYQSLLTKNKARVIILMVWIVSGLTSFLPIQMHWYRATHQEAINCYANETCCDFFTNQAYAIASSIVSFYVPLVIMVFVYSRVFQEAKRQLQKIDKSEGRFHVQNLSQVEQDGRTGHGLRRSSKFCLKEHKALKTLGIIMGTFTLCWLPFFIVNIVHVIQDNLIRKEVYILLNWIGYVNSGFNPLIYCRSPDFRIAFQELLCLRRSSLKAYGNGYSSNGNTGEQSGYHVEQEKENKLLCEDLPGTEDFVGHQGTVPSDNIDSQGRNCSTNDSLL
Dynein transport: dynein cargo transport inhibition. actives 0.47% (n = 220,000). z-score, hits read low. 3617.4 mouse cells, GR-EGFP nuclear translocation imaging; test concentration mostly 20 µM; stimulated with dexamethasone, 1 µM; stronger effect = lower value;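 active = plate z-score of nuclear minus cytoplasmic receptor signal below a set negative limit, without overly bright fluorescence or cell loss, cut at about -3.5 in these data, passing the limit was not always enough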;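 also: z-score of nuclear minus cytoplasmic ring GR-EGFP intensity difference per well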
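Also added – dexamethasone, 1.0 µM final · Buffer or medium – tet-free, stripped-serum medium · Schedule – induction 48 h, compound 1 h, agonist 30 min · Detection – formaldehyde fixation, Hoechst nuclear stain, 10x automated fluorescence imaging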
XBP1 UPR activ: activators of adaptive arm of unfolded protein response (XBP1); CHO-XBP1 luciferase reporter, IRE1-XBP1 UPR activation, luminescence; percent of tunicamycin response, DMSO as zero; activation, % at 20 µM; actives 0.33% (n = 330,000); AID 463104;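 active = versus positive control, 20 µM dose yields 30% or more activation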
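Signal: luciferase luminescence; Assay system: CHO-XBP1 luciferase reporter cells; Amount: one thousand reporter cells per well; Dosing: 20 µM single concentration, DMSO 1%; Benchmarks: high control tunicamycin 10 µg/mL final, low control DMSO vehicle only; Schedule: 6 h compound exposure at 37 °C, 5% CO2; Evaluation: percent activation relative to tunicamycin reference.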
CHOP inh conf: confirmation of CHOP induction inhibitors; actives 45% (n = 2,100); shares compounds with CHOP inh; AID 504437; CHO-CHOP promoter luciferase reporter, tunicamycin-induced, luminescence; inhibition, % at 10 µM;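 active = mean of three repeat readings of reporter signal inhibition above a set limit, cut at about 70% in these data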
Large screens that a line does not name were inactive (follow-up assays come after a bar, where shown). This is one part of a sample in which hits are shown more often than they occur.

CCCc1cc(-c2[nH]ncc2-c2ccc3c(c2)OCCCO3)c(O)cc1O	CHOP inh 101 | CHOP inh conf inactive
O=C(CSc1ncnc2c1oc1ccccc12)Nc1cccc(Cl)c1	none
Cn1c(O)c(N=NC(=S)Nc2ccccc2F)c2cc(S(=O)(=O)N3CCOCC3)ccc21	none (no result: UPR CHOP act, XBP1 UPR activ)
CCc1cc2ccccc2nc1SCC(=O)Nc1cc(C)on1	none
CCOC(=O)C1(CCc2ccccc2)CCN(Cc2ccc(OC)cc2)CC1	none
O=C(N/N=C\c1ccc[nH]1)c1cncc(Br)c1	none (no result: CHOP inh, Dynein transport)
COc1cc(/C=C/c2ccc3cccc(OC)c3n2)c(OC(C)=O)c([N+](=O)[O-])c1	none
N=C1/C(=C\c2coc3ccccc3c2=O)C(=O)N=C2SC(c3ccncc3)=NN12	CHOP inh 102 | CHOP inh conf inactive
Cc1nc2c3ccccc3nc(NNC(=O)CCC(=O)NCCN3CCN(c4ccccc4)CC3)n2n1	none (no result: CHOP inh, Dynein transport)
CC1(C)Cc2c(c(N3CCOCC3)nc3sc(C(=O)Nc4ccccc4)c(N)c23)CO1	none (no result: CHOP inh, Dynein transport)
N#CC1=C(N)Oc2cc(O)c(C=Nc3ccccc3)cc2C1c1ccccc1 (stereo unspecified)	none
CCC(=O)Nc1sc2c(c1C#N)CCC2	none
CC(C)(C)C(=O)Nc1ccc(-c2nc3ccccc3c(=O)o2)cc1	CHOP inh 105 | CHOP inh conf 90
COc1ccc2oc(=O)c(C(=O)N3CCN(C(=O)c4ccco4)CC3)cc2c1	none (no result: CHOP inh, Dynein transport)
Cc1ccc(-c2nc3c(c(SCC(=O)N4CCOCC4)n2)COC(C)(C)C3)cc1	none (no result: CHOP inh, Dynein transport)
CCOC(=O)N1CCN(C(=O)CNC(=O)c2nn(-c3ccc(OC)cc3OC)c(=O)c3ccccc23)CC1	none (no result: CHOP inh, Dynein transport)
CN1OC[C@@H]2CN(Cc3ccc(Cl)cc3)[C@H](c3cccc(Br)c3)C[C@@H]21	none (no result: UPR CHOP act, pCIP destab, CHOP inh, Dynein transport, XBP1 UPR activ)
CN(C)CCCn1c(SCC(=O)Nc2nc(-c3cccc(Br)c3)cs2)nc2ccccc2c1=O	CHOP inh 106 | CHOP inh conf 105
Cc1nc(SCC(=O)Nc2ccc(F)cc2)c2oc3ccccc3c2n1	CHOP inh 106 | CHOP inh conf inactive
Cc1ccc(C2(C(F)(F)F)NC(=O)N3C(=C2C#N)Nc2ccccc23)cc1 (stereo unspecified)	CHOP inh 107 | CHOP inh conf inactive
O=S(=O)(NCC(Nc1ccc(Cl)cc1)c1ccccc1)c1ccccc1 (stereo unspecified)	CHOP inh 99 | CHOP inh conf inactive
COCCn1c(SCc2nc3ccccc3c(=O)[nH]2)nc2ccccc2c1=O	none
Cc1nc(SCC(=O)Nc2ccccc2)c2oc3ccccc3c2n1	CHOP inh 96 | CHOP inh conf inactive
O=C(O)c1ccccc1Nc1cccc(OCc2ccc3ccccc3n2)c1	none (no result: pCIP destab, Dynein transport)
CSc1ccc(CN(C)CC(=O)Nc2cccc(Br)c2)cc1	none
Cc1ccc(N/C(N)=N/c2nc(CSc3nnc(N)s3)cc(=O)[nH]2)cc1	none
CCOC(=O)C1=C(N)Oc2c(c(=O)[nH]c3ccccc23)C1c1ccccc1 (stereo unspecified)	CHOP inh 97 | CHOP inh conf inactive
COc1ccc(CCNC(=O)COC(=O)C2CC2)cc1OC	none (no result: pCIP destab, CHOP inh, Dynein transport)
Cc1nn(-c2ccc(C(F)(F)F)cn2)c(C)c1Oc1ccccc1O	CHOP inh 100 | CHOP inh conf 102
OC(CN1CCN(c2cccc(C(F)(F)F)c2)CC1)c1c[nH]c2ccccc12 (stereo unspecified)	CHOP inh 97 | CHOP inh conf inactive
O=C(Nc1ccc(F)cc1)C1C2CCC3C(CCC21)C3(Cl)Cl (stereo unspecified)	none
Fc1cccc(/C=N/NC(=S)Nc2ccccc2Cl)c1	CHOP inh 104 | CHOP inh conf inactive
CCOC(=O)C1=C(O)/C(=C/c2ccc(CNC(=O)C(=O)Nc3ccc(C)cc3)o2)N=C1C	CHOP inh 106, B2AR ag 75 | CHOP inh conf 109
COc1ccccc1-c1cc(C(F)(F)F)nc(S(=O)(=O)CCCC(=O)Nc2cccnc2Cl)n1	CHOP inh 108, Dynein transport -4.4 (no result: UPR CHOP act, XBP1 UPR activ) | CHOP inh conf 121
Cc1nc(NCc2ccc3c(c2)OCO3)c2nnn(Cc3ccccc3)c2n1	CHOP inh 101 | CHOP inh conf inactive
COc1cc(NC(=O)COc2ccccc2[N+](=O)[O-])ccc1NC(=O)c1cccs1	CHOP inh 104 (no result: UPR CHOP act, XBP1 UPR activ) | CHOP inh conf 105
CC(C)c1onc(C(=O)NC2CCCCC2)c1[N+](=O)[O-]	none
Cc1cc(Oc2cc(N)cc([N+](=O)[O-])c2)ccc1Cl	CHOP inh 102 | CHOP inh conf inactive
Cc1ccc(NN2C(=O)C=C(c3ccc(Cl)cc3)C2=O)cc1	CHOP inh 108 | CHOP inh conf 140
O=C(N/N=C/c1cccc(Cl)c1)c1c(O)c2c([nH]c1=O)CCCC2	CHOP inh 98 | CHOP inh conf inactive
NCC1OC(O[C@@H]2[C@H](O)C(OC3C(O)C(N)CC(N)C3OC3OC(CO)C(O)C(O)C3N)O[C@@H]2CO)C(N)C(O)C1O (stereo partly specified)	none (no result: UPR CHOP act, pCIP destab, B2AR ag, Dynein transport, XBP1 UPR activ)
O=C(COC(=O)c1ccccc1OCc1ccccc1Cl)NC1CCS(=O)(=O)C1 (stereo unspecified)	none (no result: pCIP destab, CHOP inh, Dynein transport)
Cc1nc(NC2CCCCC2)c2nnn(Cc3ccccc3Cl)c2n1	none (no result: CHOP inh, Dynein transport)
CCCCC(=O)NS(=O)(=O)c1ccc(N=NN2CCOCC2)cc1	none
CN=C1SC(CC(=O)Nc2ccccc2F)C(=O)N1/N=C/c1ccc(O)c(OC)c1 (stereo unspecified)	none
Cc1cc(C(=O)NNC(=S)NC(=O)/C=C/c2ccccc2Cl)n[nH]1	CHOP inh 108 | CHOP inh conf inactive
COc1ccccc1CNC(=O)COc1cc2c(c3oc(=O)cc(C)c13)CCC(C)(C)O2	none (no result: CHOP inh, Dynein transport)
CCN(CC)C(=O)c1cn(-c2cccc(OC)c2)c(=O)c2ccccc12	none (no result: CHOP inh, Dynein transport)
COc1cc(/C=C/C(=O)OC2CC3CCC2(C)C3(C)C)ccc1O (stereo unspecified)	CHOP inh 100 | CHOP inh conf 102
Cc1ccc(-n2sc3ccccc3c2=O)cc1	CHOP inh 106 | CHOP inh conf inactive
C/C(CCc1oc2ccc(Br)cc2c1-c1ccc(C)o1)=N/O	CHOP inh 97 | CHOP inh conf inactive
CCCOC(=O)c1ccc(Oc2c(-c3ccc(O)cc3O)n[nH]c2C)cc1	CHOP inh 105 | CHOP inh conf inactive
CC1=C(C(=O)Nc2ccc(C)cc2C)C(c2ccc(Cl)cc2)n2nc(C(=O)OC(C)C)nc2N1 (stereo unspecified)	CHOP inh 105 | CHOP inh conf inactive

Screening data (PubChem)
